# Data as given in ChEMBL document CHEMBL4680121, “Development of (4-methoxyphenyl)-1H-tetrazol-5-amine regioisomers as a new class of selective antitubercular agents” (Eur J Med Chem, 2020).
# How the values were obtained:
# [1] = tested on: Mycobacterium tuberculosis; experiment: Antitubercular activity against Mycobacterium tuberculosis H37Rv ATCC 25618 assessed as reduction in bacterial growth incubated for 14 days in presence of 1/2 x MIC isoniazid by MABA method; format: functional; settings: H37Rv ATCC 25618, 336 h, time 14 day
# In short: (§1)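 Checkerboard-type combination in Middlebrook 7H9 with 10% OADC. The test derivative at 1 to 1/32 of its MIC alone was mixed with the reference drug fixed at 1/2 its MIC. 4 ml samples were inoculated with McFarland 1 suspension and incubated 14 days at 37 °C. MIC is the lowest derivative concentration in combination that inhibited growth in liquid medium.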
# [2] = tested on: Mycobacterium tuberculosis; experiment: Antitubercular activity against Mycobacterium tuberculosis H37Rv ATCC 25618 assessed as rifampicin MIC incubated for 14 days in presence of rifampicin by MABA method; format: functional; settings: H37Rv ATCC 25618, 336 h, time 14 day
# In short: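 In Middlebrook 7H9 with 10% OADC, the reference drug (INH, RMP, SM or EMB) at 1 to 1/32 of its MIC alone was mixed with the test derivative fixed at 1/2 its MIC. 4 ml samples were inoculated with McFarland 1 suspension and incubated 14 days at 37 °C. MIC is the lowest drug concentration in combination that inhibited growth.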
# [3] = tested on: Mycobacterium tuberculosis; experiment: Potentiation of rifampicin-induced antimycobacterial activity against Mycobacterium tuberculosis Spec.192 assessed as fold decrease in rifampicin MIC at 1/2X MIC incubated for 14 days in presence of rifampicin by MABA method; format: functional; settings: time 14 day
# In short: (§2)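 Combination assay in Middlebrook 7H9 broth with 10% OADC. The reference drug (INH, RMP, SM or EMB) was varied from 1 to 1/32 of its MIC, and the test derivative was fixed at 1/2 its own MIC. Single-agent MICs were determined first by MABA. Inoculum was 1 McFarland, with 14 days of incubation at 37 °C. The endpoint was the lowest reference-drug concentration that inhibited growth.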
# [4] = tested on: Mycobacterium tuberculosis; experiment: Antitubercular activity against Mycobacterium tuberculosis Spec.192 assessed as fractional inhibitory concentration index in presence of 1/2 x MIC ethambutol incubated for 14 days by MABA method; format: functional; settings: time 14 day
# In short: (§3)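 Interaction analysis in Middlebrook 7H9 with 10% OADC. Combination MICs came from mixing the derivative (1 to 1/32 MIC) with the reference drug at 1/2 MIC, and the reverse, after 14 days at 37 °C with McFarland 1 inoculum. FICI was calculated from the combination MIC values and the MICs alone.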
# HaCaT = experiment: Cytotoxicity against human HaCaT cells assessed as LDH release at 100 uM incubated for 72 hrs by LDH assay; format: cell-based
# In short: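 LDH release measured with a kit after 72 h exposure to 100 μM compound. Cells were seeded at 1×10^4 per well in DMEM or EMEM with 2% FBS. Absorbance was read at 490 nm. Release (%) = (A sample − A low control)/(A high control − A low control) × 100, with the Triton X-100 (1%) control taken as 100% release. Values are mean ± SD of three independent experiments run in triplicate.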
# [5] = tested on: Mycobacterium tuberculosis; experiment: Antitubercular activity against Mycobacterium tuberculosis Spec.192 assessed as fractional inhibitory concentration index in presence of 1/2 x MIC streptomycin incubated for 14 days by MABA method; format: functional; settings: time 14 day; in short: as §3
# Mycobacterium kansasii = experiment: Antibacterial activity against Mycobacterium kansasii assessed as inhibition of microbial growth incubated for 1 week by MABA method; format: functional; settings: 168 h, time 1 weeks
# In short: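 Microplate Alamar Blue assay using two-fold serial microdilution in Middlebrook 7H9 broth with 10% OADC, compounds 0.125–512 µg/ml from DMSO stocks. Inoculum came from fresh LJ culture, was adjusted to McFarland 1 and diluted 1:20. Plates were incubated 1 week at 37 °C, Alamar blue was added and plates were re-incubated 24 h. MIC was the lowest concentration preventing the blue-to-pink change. Each plate carried growth and sterile controls.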
# [6] = tested on: Staphylococcus epidermidis; experiment: Antibacterial activity against Staphylococcus epidermidis ATCC 1457 assessed as bacterial growth inhibition measured after 18 hrs by two-fold serial microdilution method; format: functional
# In short: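 Two-fold serial broth microdilution in MH II medium following modified CLSI procedures. Compounds were dissolved in DMSO and diluted in medium to at most 1% solvent, tested from 0.03125 to 512 μg/ml. Final inoculum 10^6 CFU/ml. MIC was taken as the lowest concentration with no visible growth after 18 h at 35 °C.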
# [7] = tested on: Mycobacterium tuberculosis; experiment: Potentiation of ethambutol-induced antimycobacterial activity against Mycobacterium tuberculosis Spec.192 assessed as fold decrease in ethambutol MIC at 1/2X MIC incubated for 14 days in presence of ethambutol by MABA method; format: functional; settings: time 14 day; in short: as §2
# [8] = tested on: Mycobacterium tuberculosis; experiment: Antitubercular activity against Mycobacterium tuberculosis Spec.192 assessed as reduction in bacterial growth incubated for 14 days in presence of 1/2 x MIC rifampicin by MABA method; format: functional; settings: Mycobacterium tuberculosis, 192, 336 h; time 14 day; in short: as §1
# [9] = tested on: Mycobacterium tuberculosis; experiment: Potentiation of rifampicin-induced antimycobacterial activity against Mycobacterium tuberculosis H37Rv ATCC 25618 assessed as fold decrease in rifampicin MIC at 1/2X MIC incubated for 14 days in presence of rifampicin by MABA method; format: functional; settings: time 14 day; in short: as §2
# [10] = tested on: Mycobacterium tuberculosis; experiment: Potentiation of ethambutol-induced antimycobacterial activity against Mycobacterium tuberculosis H37Rv ATCC 25618 assessed as fold decrease in ethambutol MIC at 1/2X MIC incubated for 14 days in presence of ethambutol by MABA method; format: functional; settings: time 14 day; in short: as §2
# [11] = tested on: Mycobacterium tuberculosis; experiment: Antitubercular activity against Mycobacterium tuberculosis H37Rv ATCC 25618 assessed as reduction in bacterial growth incubated for 14 days in presence of 1/2 x MIC rifampicin by MABA method; format: functional; settings: H37Rv ATCC 25618, 336 h, time 14 day; in short: as §1
structure (smiles),measurement,setting,value
COc1ccc(-n2nnnc2Nc2cccc(Br)c2)cc1,MIC,[1],0.25 mg/L
same,MIC,[2],0.25 mg/L
same,fold change (FC),[3],2
same,fractional inhibitory concentration index (FICI),[4],0.75
same,Activity,HaCaT,4.88%
same,fractional inhibitory concentration index (FICI),[5],0.5
same,MIC,Mycobacterium kansasii,512 mg/L
same,MIC,[6],> 256 mg/L
same,fold change (FC),[7],2
same,MIC,[8],0.5 mg/L
same,fold change (FC),[9],2
same,fold change (FC),[10],2
same,MIC,[11],0.5 mg/L
COc1ccc(-n2nnnc2Nc2ccc(Br)cc2)cc1,MIC,[1],0.25 mg/L
same,MIC,[2],0.25 mg/L
same,fractional inhibitory concentration index (FICI),[4],0.625
same,Activity,HaCaT,7.25%
same,fractional inhibitory concentration index (FICI),[5],0.375
same,MIC,Mycobacterium kansasii,512 mg/L
same,MIC,[6],> 256 mg/L
same,MIC,[8],0.5 mg/L
same,MIC,[11],0.5 mg/L
